Publication PMC3225805 (Chemistry & biology, 2011)
Like-named read-outs stand apart in the source and are kept apart here.

How the values were obtained:
Type in all cases: biochemical
[1] = target: T1, VLuc (Vibrio fischeri luciferase) (Aliivibrio fischeri, UniProt P19907); assay: luminescence inhibition, 1536-well CRC, FMN reductase-coupled; conditions: read-out: VLuc; 0.1 M sodium phosphate pH 7.0, 0.005% decanal, 0.1 mM NADH, 2 μM FMN, 0.1% BSA; partially purified enzyme
T1 sequence (P19907 1-354): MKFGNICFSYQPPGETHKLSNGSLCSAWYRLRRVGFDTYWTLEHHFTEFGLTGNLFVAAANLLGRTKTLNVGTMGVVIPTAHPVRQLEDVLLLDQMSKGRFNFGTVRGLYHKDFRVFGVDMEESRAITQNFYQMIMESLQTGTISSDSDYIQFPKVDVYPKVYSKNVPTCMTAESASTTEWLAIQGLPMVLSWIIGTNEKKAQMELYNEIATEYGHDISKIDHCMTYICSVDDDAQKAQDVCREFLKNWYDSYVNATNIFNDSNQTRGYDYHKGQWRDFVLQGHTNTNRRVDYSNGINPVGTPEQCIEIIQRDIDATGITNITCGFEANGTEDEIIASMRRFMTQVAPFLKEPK
T1 sequence (P19908 1-326 partner): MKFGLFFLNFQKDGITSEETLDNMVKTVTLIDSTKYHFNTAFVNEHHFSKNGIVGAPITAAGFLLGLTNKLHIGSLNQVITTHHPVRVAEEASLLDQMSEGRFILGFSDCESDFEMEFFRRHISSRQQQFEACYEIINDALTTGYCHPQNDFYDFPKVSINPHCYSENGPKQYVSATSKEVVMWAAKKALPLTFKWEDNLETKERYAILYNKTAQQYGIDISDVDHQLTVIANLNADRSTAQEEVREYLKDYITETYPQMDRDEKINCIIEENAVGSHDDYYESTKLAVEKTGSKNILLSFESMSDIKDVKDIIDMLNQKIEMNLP

[2] = target: T2, LmLuc (Luciola mingrelica luciferase) (Luciola mingrelica, UniProt Q26304); assay: luminescence inhibition, 1536-well CRC
T2 sequence (Q26304 1-548): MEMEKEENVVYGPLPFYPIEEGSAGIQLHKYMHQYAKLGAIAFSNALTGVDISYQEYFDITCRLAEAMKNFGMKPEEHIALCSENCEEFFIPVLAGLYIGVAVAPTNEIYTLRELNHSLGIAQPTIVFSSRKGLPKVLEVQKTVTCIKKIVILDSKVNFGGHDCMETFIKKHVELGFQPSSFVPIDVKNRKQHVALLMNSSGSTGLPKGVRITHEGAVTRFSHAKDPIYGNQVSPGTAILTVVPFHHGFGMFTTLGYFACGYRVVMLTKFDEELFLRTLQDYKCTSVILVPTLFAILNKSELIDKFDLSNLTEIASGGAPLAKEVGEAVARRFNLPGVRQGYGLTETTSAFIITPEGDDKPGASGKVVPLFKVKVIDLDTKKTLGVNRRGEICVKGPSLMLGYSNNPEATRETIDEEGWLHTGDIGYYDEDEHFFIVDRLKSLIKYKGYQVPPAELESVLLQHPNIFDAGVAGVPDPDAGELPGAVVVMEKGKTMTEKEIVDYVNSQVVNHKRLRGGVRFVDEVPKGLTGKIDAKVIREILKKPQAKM
How it was run: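 Luciola mingrelica luciferase at 5 nM final in 1536-well format, run by the same protocol as the Photinus enzyme with 10 μM D-luciferin and 10 μM ATP. Luminescence is read over a test-compound titration. IC50 comes from curve fitting and is given as mean ±SD of at least 4 determinations.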

[3] = target: T3, RLuc (Renilla reniformis luciferase) (Renilla reniformis, UniProt P27652); assay: luminescence inhibition, 1536-well CRC; conditions: read-out: % inhibition at 57 μM (inactive)
T3 sequence (P27652 1-311): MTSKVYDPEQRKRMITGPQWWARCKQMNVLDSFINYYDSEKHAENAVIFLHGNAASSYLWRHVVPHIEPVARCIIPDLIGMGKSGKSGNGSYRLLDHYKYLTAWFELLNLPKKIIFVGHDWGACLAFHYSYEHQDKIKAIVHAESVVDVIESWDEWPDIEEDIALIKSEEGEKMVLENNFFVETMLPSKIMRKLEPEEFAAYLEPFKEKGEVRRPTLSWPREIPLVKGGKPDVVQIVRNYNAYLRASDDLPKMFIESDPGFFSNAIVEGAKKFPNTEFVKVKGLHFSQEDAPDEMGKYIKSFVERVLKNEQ

[4] = target: T4, FLuc (Photinus pyralis luciferase) (Photinus pyralis, UniProt P08659); assay: luminescence inhibition, 1536-well CRC
T4 sequence (P08659 whole entry): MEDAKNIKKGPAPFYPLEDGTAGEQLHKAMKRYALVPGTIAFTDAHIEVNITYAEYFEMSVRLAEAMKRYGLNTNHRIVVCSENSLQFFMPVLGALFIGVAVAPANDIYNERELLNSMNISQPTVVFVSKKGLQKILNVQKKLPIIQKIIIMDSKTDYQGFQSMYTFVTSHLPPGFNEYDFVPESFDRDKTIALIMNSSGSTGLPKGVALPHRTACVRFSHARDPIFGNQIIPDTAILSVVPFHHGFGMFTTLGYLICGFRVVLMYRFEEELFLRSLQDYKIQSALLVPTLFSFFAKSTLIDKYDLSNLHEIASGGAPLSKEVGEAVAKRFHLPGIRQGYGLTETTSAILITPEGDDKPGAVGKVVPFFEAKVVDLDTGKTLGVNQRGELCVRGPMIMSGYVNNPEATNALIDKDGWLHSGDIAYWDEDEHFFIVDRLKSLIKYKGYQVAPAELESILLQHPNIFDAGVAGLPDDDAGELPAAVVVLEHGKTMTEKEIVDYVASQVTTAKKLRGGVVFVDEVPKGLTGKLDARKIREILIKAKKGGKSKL
How it was run: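 Purified wild-type Photinus pyralis luciferase in 1536-well format, with 10 μM D-luciferin and 10 μM ATP as substrates. Luminescence is read across a concentration titration of test compound. IC50 comes from the fitted concentration-response curve and is given as mean ±SD of at least 4 determinations.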

[5] = target: T3, RLuc (Renilla reniformis luciferase); assay: luminescence inhibition, 1536-well CRC
How it was run: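 Renilla reniformis luciferase in 1536-well format with 5 μM coelenterazine as substrate. Luminescence is measured over a test-compound concentration series. IC50 is taken from the fitted concentration-response curve and given as mean ±SD of at least 4 determinations.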

[6] = target: T2, LmLuc (Luciola mingrelica luciferase); assay: luminescence inhibition, 1536-well CRC; conditions: read-out: % inhibition at 57 μM (inactive)
[7] = target: T4, FLuc (Photinus pyralis luciferase); assay: luminescence inhibition, 1536-well CRC; conditions: read-out: % inhibition at 57 μM (inactive)
[8] = read-out: LmLuc, 10 μM D-luciferin and ATP, 5 nM enzyme
[9] = read-out: FLuc, 10 μM D-luciferin and ATP

O=C1O/C(=C\c2ccc(O)cc2)C(O)=C1c1ccc(O)cc1 [compound 1, aspulvinone E]
IC50 [1]: > 57 µM
IC50 [2]: 3.6 ± 1.1 µM
inhibition at 57 µM [3]: < 20%
IC50 [4]: 1.4 ± 1.6 µM

CC(C)(O)[C@H]1Cc2cc(/C=C3\OC(=O)C(c4ccc5c(c4)C[C@H](C(C)(C)O)O5)=C3O)ccc2O1 [compound 5, aspulvinone J-CR]
IC50 [1]: 6.5 ± 3.3 µM
IC50 ([5]; read-out: RLuc, 5 μM coelenterazine): > 57 µM
IC50 [2, 8]: 0.1 ± 0.03 µM

COC(=O)[C@@]1(Cc2ccc(O)c(CC=C(C)C)c2)OC(=O)C(O)=C1c1ccc(O)cc1 [compound 10, butyrolactone I]
inhibition at 57 µM [6]: < 20%
IC50 [5]: > 57 µM
inhibition at 57 µM [7]: < 20%

COC(=O)[C@]1(Cc2ccc(O)c(CC3OC3(C)C)c2)OC(=O)C(O)=C1c1ccc(O)cc1 (stereo partly drawn) [compound 11, butyrolactone III]
inhibition at 57 µM [6]: < 20%
inhibition at 57 µM [3]: < 20%
inhibition at 57 µM [7]: < 20%

aspulvinone F [compound 2]
IC50 ([5]; read-out: Ultra, 5 μM coelenterazine): > 57 µM
IC50 [2, 8]: 2.5 ± 0.5 µM
IC50 [4, 9]: 3.6 ± 1.5 µM

aspulvinone I-CR [compound 4]
IC50 [1]: 12 ± 2.3 µM
IC50 [2, 8]: 0.5 ± 0.2 µM
IC50 [4, 9]: 0.72 ± 0.4 µM

aspulvinone M-CR [compound 8]
IC50 [1]: 18 ± 8 µM
IC50 [2, 8]: 5.3 ± 5.9 µM
IC50 [4, 9]: 1.7 ± 1.6 µM

benzofuran [compound 12]
IC50 [2, 8]: 14.8 ± 2.8 µM
IC50 [4, 9]: 18.6 ± 8.8 µM
